Measured values pooled from the literature.
Compare with care: the assays were run in different laboratories.
Target: Rho-associated protein kinase 2 (ROCK2, Homo sapiens, UniProt O75116)

Compound	effect on	action	technique	tested at	measurement	value
Cc1cnc(NC2CCOCC2)nc1-n1cnc(C(=O)NC(CN)c2cc(F)cc(Cl)c2)c1 (centres unmarked)	enzyme activity	inhibitor	radiometric	1 µM	remaining activity	25%
c1ccc2c(-c3ccncc3)c[nH]c2c1	cell-free assay			0.5 µM	remaining signal	71.9%
Cn1cncc1C1=CN(c2ncnc3[nH]cnc23)CCS1	enzyme activity	inhibitor	radiometric	50 nM	inhibition	19.6%
CC(C)(C)C(=O)c1sc(NC2CCCCC2)nc1N	enzyme activity	inhibitor		10 µM	remaining activity	107%
CCCS(=O)(=O)Nc1ccc(F)c(C(=O)c2c[nH]c3ncc(-c4ccc(Cl)cc4)cc23)c1F	enzyme activity	inhibitor		1 µM	inhibition	< 10%
C[C@@H](N)[C@H]1CC[C@H](C(=O)Nc2ccncc2)CC1	cell-free assay			0.5 µM	remaining signal	26.3%
COc1cc2ncnc(Nc3ccc(Oc4ccccc4)c(C)c3C)c2cc1OC	enzyme activity	inhibitor		1 µM	inhibition	8%
FC(F)(F)c1ccc2c(c1)nc(-c1cccnc1)n2C1CC1	cell-free assay		competition with immobilised ligand	1 µM	remaining binding	100%
CS(=O)(=O)CCNCc1ccc(-c2ccc3ncnc(Nc4ccc(OCc5cccc(F)c5)c(Cl)c4)c3c2)o1	cell-free assay			0.5 µM	remaining signal	92.7%
Cc1ccc(C(=O)Nc2ccc(CN3CCN(C)CC3)c(C(F)(F)F)c2)cc1C#Cc1cnc2cccnn12	enzyme activity	inhibitor		23.5 nM	remaining activity	89%
Nc1ncnc2occ(-c3ccc(NC(=O)Nc4cc(C(F)(F)F)ccc4F)cc3)c12	cell-free assay	inhibitor		20 µM	remaining signal	0%
CC(C)(O)[C@H]1CC[C@H](Nc2ccc3ncc(-c4cccc(C(F)(F)F)c4)n3n2)CC1	enzyme activity	inhibitor		1 µM	remaining activity	92.8%
CC(=O)N1CCC(c2ccc(C(=O)NC3=NCCN3)cc2C(F)(F)F)CC1	cell-free assay		competition with immobilised ligand	1 µM	remaining binding	73%
CNC(=O)c1cc(Oc2ccc(NC(=O)Nc3ccc(Cl)c(C(F)(F)F)c3)cc2)ccn1	enzyme activity	inhibitor		0.3 µM	inhibition	-11%
CO[C@@H](C)c1c(Nc2ccc([C@@H](N(C)C(=O)C3CCS(=O)(=O)CC3)C(F)(F)F)cc2)cnc2cc(Cl)nn12	cell-free assay		competition with immobilised ligand	1 µM	remaining binding	100%
Cc1ccc(NC(=O)c2ccc(C)c(C(F)(F)F)c2)cc1C#Cc1nn(C2CCC(O)CC2)c2ncnc(N)c12 (centres unmarked)	cell-free assay			10 µM	remaining signal	56%
Nc1nc(Nc2ccccc2)sc1C(=O)c1c(F)cccc1F	enzyme activity	inhibitor		10 µM	remaining activity	55%
COc1ccc2c(c1)O[C@H](c1ccc(OC)c(OC)c1)C[C@@H]2NC(=O)C1(c2ccc3c(c2)OC(F)(F)O3)CC1	cell-free assay		competition with immobilised ligand	1 µM	remaining binding	88%

Compound	effect on	action	technique	tested at	measurement	value
CCCOc1ccc(OC)c(F)c1C(=O)c1ccc(C(=O)N[C@@H]2CNC[C@H]2NC(=O)c2ccc3[nH]ncc3c2)cc1	enzyme activity	inhibitor		0.5 µM	remaining activity	6%
CC(C)(C)c1nc2c(s1)c1nc(N)ncc1c1ccc(NS(=O)(=O)c3c(F)cccc3F)c(F)c12	enzyme activity	inhibitor	radiometric	1 µM	remaining activity	100%
Oc1cccc(-c2nc(N3CCOCC3)c3oc4ncccc4c3n2)c1	enzyme activity	inhibitor		10 µM	remaining activity	91%
CNc1cccc2cc(C(=O)Nc3ccc(C(=O)O)cc3)c(=O)[nH]c12	enzyme activity	inhibitor		10 µM	inhibition	7.9%
N#CCCc1ccc2c(c1)-c1[nH]c3ccc([N+](=O)[O-])cc3c1CC(=O)N2	cell-free assay			0.5 µM	remaining signal	28.6%
Cc1ccc(Nc2nccc(N(C)c3ccc4c(C)n(C)nc4c3)n2)cc1S(N)(=O)=O	enzyme activity	inhibitor		0.3 µM	inhibition	-15%
Cn1cnc(Br)c1C1=CN(c2ncnc3[nH]cnc23)CCS1	enzyme activity	inhibitor	radiometric	2 µM	inhibition	77.6%
CN(C)CC#Cc1ccc(OCCCc2sc(N3CCc4cccc(C(=O)Nc5nc6ccccc6s5)c4C3)nc2C(=O)O)c(F)c1	cell-free assay		competition with immobilised ligand	1 µM	remaining binding	100%
O=C(Nc1cnn(-c2csc(C(=O)NC3COC3)c2)c1)Nc1ccccc1Cl	enzyme activity	inhibitor		5 µM	remaining activity	100%
O=C(NCc1ncc(C(F)(F)F)cc1Cl)c1ccc2c(c1)C1(CCS(=O)(=O)CC1)[C@H](C1CC1)N2S(=O)(=O)c1ccc(F)cc1	cell-free assay		competition with immobilised ligand	1 µM	remaining binding	95%
COc1cc(Nc2cnc(C#N)c(O[C@H](C)CN(C)C)n2)ncc1-c1cnn(C)c1	enzyme activity	inhibitor	radiometric	1 µM	remaining activity	92%
CN([C@@H]1CCc2c(CC(=O)O)c3ccccc3n2C1)S(=O)(=O)c1ccc(F)cc1	cell-free assay		competition with immobilised ligand	1 µM	remaining binding	100%
CNCc1ccc(-c2cc(-c3nc(-c4ccc(S(=O)(=O)C(C)C)cc4)cnc3N)on2)cc1	enzyme activity	inhibitor		0.4 µM	inhibition	0%
CN1CC(Oc2cnc(C#N)cc2-c2ccn3nc(NC(=O)C4CC4)cc3c2)C1	enzyme activity	inhibitor		1 µM	inhibition	5%
CC/C(=N\NC(=O)NCc1cccc(O)c1)c1ccc(O)c(C)c1O	enzyme activity	inhibitor		0.1 µM	inhibition	82.6%
O=C(Nc1cnc(Oc2ccc(F)cc2)nc1)N1CCc2ncccc2[C@@H]1c1ccc(F)cc1	cell-free assay		competition with immobilised ligand	1 µM	remaining binding	100%
O=C(CSc1nc2nccnc2c(=O)n1CCc1ccccc1)Nc1nccs1	enzyme activity	inhibitor		10 µM	inhibition	2%
